Test results: ChEMBL document CHEMBL4270613, “Design, synthesis, biological evaluation and structure-activity relationship of sophoridine derivatives bearing pyrrole or indole scaffold as potential antitumor agents” (Eur J Med Chem, 2018)
Calls of active or inactive are those of the source. The rule behind the calls is not given here.

Legend:
HepG2 [1] = experiment: Induction of apoptosis in human HepG2 cells assessed as early apoptotic cells at 1.5 uM after 24 hrs by Annexin V-FITC/propidium iodide staining based flow cytometry (reference value: 1%); format: functional
In short: (§1)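 HepG2 treated at 0, 0.75, 1.5 and 3 µM for 24 h, then Annexin V-FITC/PI dual staining and quantification by flow cytometry.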

HepG2 [2] = experiment: Induction of apoptosis in human HepG2 cells assessed as late apoptotic cells at 1.5 uM after 24 hrs by Annexin V-FITC/propidium iodide staining based flow cytometry (reference value: 1.6%); format: functional; in short: as §1
HepG2 [3] = experiment: Induction of apoptosis in human HepG2 cells after 24 hrs by Annexin V-FITC/propidium iodide staining based flow cytometry; format: functional, cell-based; in short: as §1
CNE-2 = experiment: Antiproliferative activity against human CNE2 cells after 72 hrs by MTT assay; format: functional, cell-based; conditions: CNE-2, 72 h
HepG2 [4] = experiment: Induction of apoptosis in human HepG2 cells assessed as necrotic cells at 1.5 uM after 24 hrs by Annexin V-FITC/propidium iodide staining based flow cytometry (reference value: 1.18%); format: functional; in short: as §1
HepG2 [5] = experiment: Induction of apoptosis in human HepG2 cells assessed as necrotic cells at 3 uM after 24 hrs by Annexin V-FITC/propidium iodide staining based flow cytometry (reference value: 1.18%); format: functional; in short: as §1
HepG2 [6] = experiment: Induction of apoptosis in human HepG2 cells assessed as live cells at 0.75 uM after 24 hrs by Annexin V-FITC/propidium iodide staining based flow cytometry (reference value: 96.2%); format: functional; in short: as §1
HeLa = experiment: Antiproliferative activity against human HeLa cells after 72 hrs by MTT assay; format: functional, cell-based
HepG2 [7] = experiment: Antiproliferative activity against human HepG2 cells after 72 hrs by MTT assay; format: functional, cell-based; conditions: HepG2, 72 h
HepG2 [8] = experiment: Induction of apoptosis in human HepG2 cells assessed as late apoptotic cells at 3 uM after 24 hrs by Annexin V-FITC/propidium iodide staining based flow cytometry (reference value: 1.6%); format: functional; in short: as §1
Mus musculus = experiment: Toxicity in nude mouse xenografted with human HepG2 cells assessed as change in body weight at 40 mg/kg for 25 days; format: organism-based; conditions: in vivo, 600 h
In short: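 Nude mice bearing HepG2 xenografts dosed at 40 mg/kg against vehicle; body weight and tumor volume measured every 2 days; tumors weighed at end.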

HepG2 [9] = experiment: Induction of apoptosis in human HepG2 cells assessed as late apoptotic cells at 0.75 uM after 24 hrs by Annexin V-FITC/propidium iodide staining based flow cytometry (reference value: 1.6%); format: functional; in short: as §1
[10] = target: T1, DNA topoisomerase 1 (Homo sapiens) (UniProt P11387); experiment: Inhibition of recombinant human topoisomerase-1 using supercoiled pBR322 DNA as substrate after 45 mins by ethidium bromide staining based gel electrophoresis method
T1 sequence (whole entry): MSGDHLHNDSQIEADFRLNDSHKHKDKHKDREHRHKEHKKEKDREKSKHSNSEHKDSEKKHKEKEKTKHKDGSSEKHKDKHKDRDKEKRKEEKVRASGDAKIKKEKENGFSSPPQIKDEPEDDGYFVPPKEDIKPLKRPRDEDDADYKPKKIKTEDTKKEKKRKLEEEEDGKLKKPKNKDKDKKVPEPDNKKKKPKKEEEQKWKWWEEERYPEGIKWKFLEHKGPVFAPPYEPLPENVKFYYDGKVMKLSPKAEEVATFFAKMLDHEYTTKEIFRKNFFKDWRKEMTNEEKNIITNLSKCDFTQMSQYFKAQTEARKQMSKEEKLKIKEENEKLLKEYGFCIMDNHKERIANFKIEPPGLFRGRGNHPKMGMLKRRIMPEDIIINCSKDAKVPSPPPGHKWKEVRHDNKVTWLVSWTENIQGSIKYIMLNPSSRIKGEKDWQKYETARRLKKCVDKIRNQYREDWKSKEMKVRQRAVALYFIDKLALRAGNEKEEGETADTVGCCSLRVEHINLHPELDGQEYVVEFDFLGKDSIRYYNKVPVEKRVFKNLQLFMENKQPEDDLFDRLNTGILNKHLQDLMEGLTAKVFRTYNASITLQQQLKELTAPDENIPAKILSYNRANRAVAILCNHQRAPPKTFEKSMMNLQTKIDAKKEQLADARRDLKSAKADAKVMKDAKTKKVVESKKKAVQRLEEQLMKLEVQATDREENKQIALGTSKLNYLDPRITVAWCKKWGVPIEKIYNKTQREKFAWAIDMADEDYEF
In short: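 Plasmid relaxation assay: pBR322 DNA with Topo I plus DMSO vehicle, test compound at 1000, 500, 250 or 100 µM, or CPT at 100 µM as control; DNA alone as reference lane; products resolved on gel.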

HepG2 [11] = experiment: Upregulation of cleaved caspase-3 protein expression in human HepG2 cells at 0.75 to 3 uM after 24 hrs by Western blot analysis; format: functional, cell-based
In short: (§2)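 HepG2 treated at 0, 0.75, 1.5 and 3 µM for 24 h, then western blot for Bax, Bcl-2 and cleaved caspase-3.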

CNE = experiment: Antiproliferative activity against human CNE1 cells after 72 hrs by MTT assay; format: functional, cell-based
HepG2 [12] = experiment: Upregulation of Bax protein expression in human HepG2 cells after 24 hrs by Western blot analysis; format: functional, cell-based; in short: as §2
MCF7 = experiment: Antiproliferative activity against human MCF7 cells after 72 hrs by MTT assay; format: functional, cell-based; conditions: MCF7, 72 h
HepG2 [13] = experiment: Antiproliferative activity against human HepG2 cells after 48 hrs by MTT assay; format: functional, cell-based; conditions: HepG2, 48 h
In short: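 HepG2 exposed to compounds for 48 h; MTT readout; camptothecin positive control; IC50 calculated; mean ± SD of three independent experiments, each in triplicate.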

HepG2 [14] = experiment: Induction of apoptosis in human HepG2 cells assessed as early apoptotic cells at 3 uM after 24 hrs by Annexin V-FITC/propidium iodide staining based flow cytometry (reference value: 1%); format: functional; in short: as §1
HepG2 [15] = experiment: Induction of apoptosis in human HepG2 cells assessed as early apoptotic cells at 0.75 uM after 24 hrs by Annexin V-FITC/propidium iodide staining based flow cytometry (reference value: 1%); format: functional; in short: as §1
HepG2 [16] = experiment: Induction of apoptosis in human HepG2 cells assessed as necrotic cells at 0.75 uM after 24 hrs by Annexin V-FITC/propidium iodide staining based flow cytometry (reference value: 1.18%); format: functional; in short: as §1
HepG2 [17] = experiment: Induction of apoptosis in human HepG2 cells assessed as live cells at 1.5 uM after 24 hrs by Annexin V-FITC/propidium iodide staining based flow cytometry (reference value: 96.2%); format: functional; in short: as §1
HepG2 [18] = experiment: Downregulation of Bcl2 protein expression in human HepG2 cells after 24 hrs by Western blot analysis; format: functional, cell-based; in short: as §2
SMMC-7721 = experiment: Antiproliferative activity against human SMMC7721 cells after 72 hrs by MTT assay; format: functional, cell-based; conditions: SMMC-7721, 72 h
HepG2 [19] = experiment: Induction of apoptosis in human HepG2 cells assessed as live cells at 3 uM after 24 hrs by Annexin V-FITC/propidium iodide staining based flow cytometry (reference value: 96.2%); format: functional; in short: as §1
HepG2 [20] = experiment: Antitumor activity against human HepG2 cells xenografted in nude mouse assessed as tumor growth inhibition at 40 mg/kg for 25 days; format: functional, organism-based
In short: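 HepG2 xenografts were grown in nude mice and dosed at 40 mg/kg alongside a vehicle group. Tumour volume and body weight were recorded every 2 days. At the end, tumours were excised and weighed. Groups were compared with the vehicle group.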

IC50 (HeLa): 1.44 µM
IC50 (HepG2 [7]): 0.93 µM
inhibition [10]: Dose-dependent effect
IC50 (MCF7): 0.94 µM
IC50 (HepG2 [13]): 1.96 µM
IC50 (SMMC-7721): 1.32 µM
Structure (SMILES): COc1ccc2c(c1)c(/C=C1\CC[C@@H]3[C@H]4CCCN5CCC[C@H](CN3C1=O)[C@@H]45)cn2Cc1ccc(OCc2ccccc2)cc1
Activity (HepG2 [1]): 9.49%
Activity (HepG2 [2]): 11.5%
Activity (HepG2 [3]): Dose-dependent effect
IC50 (CNE-2): 1.24 µM
Activity (HepG2 [4]): 0.94%
Activity (HepG2 [5]): 1.52%
Activity (HepG2 [6]): 87.6%
Activity (HepG2 [8]): 7.69%
Activity (Mus musculus): Non-Toxic
Activity (HepG2 [9]): 3.09%
Activity (HepG2 [11]): Active
IC50 (CNE): 1.89 µM
Activity (HepG2 [12]): Dose-dependent effect
Activity (HepG2 [14]): 33.8%
Activity (HepG2 [15]): 6.71%
Activity (HepG2 [16]): 2.58%
Activity (HepG2 [17]): 78%
Activity (HepG2 [18]): Dose-dependent effect
Activity (HepG2 [19]): 57%
TGI (HepG2 [20]): Active
